The results in this text go back to ChEMBL document CHEMBL1765003, “Discovery of (1S,2R,3R)-2,3-dimethyl-2-phenyl-1-sulfamidocyclopropanecarboxylates: novel and highly selective aggrecanase inhibitors” (J Med Chem, 2011).

Data set [1] is described as follows: AUC in Sprague-Dawley rat at 10 mg/kg, po. In kind it is ADME, organism-based. More on the design: dose 10 mg/kg, route oral. The following applies: plasma.
Data set [2] has as its target Cytochrome P450 2C9 (Homo sapiens, UniProt P11712). The data set is described as follows: Inhibition of CYP2C9 at up to 50 uM. Format: ADME.
Data set [3] can be described thus: Volume of distribution at steady state in Sprague-Dawley rat at 1 mg/kg, iv. Further details: dose 1 mg/kg, route intravenous; call rule not given here. In kind it is ADME, organism-based. As to conditions: in vivo, read-out: Vdss. Summed up: (§1)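 Intravenous dose of 1 mg/kg. Blood sampled at 0.50, 1, 2, 4, 8 and 24 h. Plasma obtained by centrifugation at 10 000 rpm for 5 min and kept at −20 °C until analysis.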

Data set [4] has as its target Stromelysin-1 (Homo sapiens, UniProt P08254). The data set is described as follows: Inhibition of human recombinant MMP3 after 60 mins by fluorescence plate reader. The method, boiled down:
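rh-MMP-3 at 40 ng/mL with 10 μM MOCAc-Arg-Pro-Lys-Pro-Val-Glu-Nva-Trp-Arg-Lys(Dnp)-NH₂, in Tris-HCl pH 7.5/NaCl/CaCl₂/Brij-35 buffer. Inhibitor preincubated for 15 min at 25 °C. Fluorescence (ex 325/em 405 nm) read at 60 min. IC50 from three central linear points; at least two determinations averaged.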

Data set [5] addresses Cytochrome P450 3A4 (Homo sapiens, UniProt P08684). Briefly: Inhibition of CYP3A4 at up to 50 uM. Format: ADME.
The nature of data set [6]: Clearance in Sprague-Dawley rat at 1 mg/kg, iv. In kind it is ADME, organism-based. More on the design: dose 1 mg/kg, route intravenous. As to conditions: in vivo. Summed up:
as §1

Data set [7] concerns the target T1, Cytochrome P450 1A2 (Homo sapiens, UniProt P05177).
T1 sequence (P05177 whole entry): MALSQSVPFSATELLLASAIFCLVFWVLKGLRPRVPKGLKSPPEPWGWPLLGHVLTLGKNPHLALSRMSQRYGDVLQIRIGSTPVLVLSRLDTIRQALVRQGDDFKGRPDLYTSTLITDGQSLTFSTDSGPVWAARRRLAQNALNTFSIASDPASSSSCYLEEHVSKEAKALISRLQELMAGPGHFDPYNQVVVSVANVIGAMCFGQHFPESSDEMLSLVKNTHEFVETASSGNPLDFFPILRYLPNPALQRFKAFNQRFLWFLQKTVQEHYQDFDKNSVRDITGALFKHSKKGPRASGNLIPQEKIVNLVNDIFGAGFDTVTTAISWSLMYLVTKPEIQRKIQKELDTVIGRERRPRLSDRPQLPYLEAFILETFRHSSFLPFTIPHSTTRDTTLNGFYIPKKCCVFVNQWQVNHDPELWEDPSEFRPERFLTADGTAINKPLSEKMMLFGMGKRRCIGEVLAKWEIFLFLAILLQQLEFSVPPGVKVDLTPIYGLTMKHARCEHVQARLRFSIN
Briefly: Inhibition of CYP1A2 at up to 50 uM. Format: ADME.

A short description of data set [8]: Cmax in Sprague-Dawley rat at 10 mg/kg, po. In kind it is ADME, organism-based. Further details: dose 10 mg/kg, route oral. The following applies: in vivo.
Data set [9] has as its target Matrix metalloproteinase-14 (Homo sapiens, UniProt P50281). Briefly: Inhibition of human recombinant MMP14 after 60 mins by fluorescence plate reader. The method, boiled down: (§2)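 Recombinant human enzyme at 20 ng/mL with 10 μM MOCAc-Lys-Pro-Leu-Gly-Leu-A2pr(Dnp)-Ala-Arg-NH₂, in 100 mM Tris-HCl pH 7.5, 150 mM NaCl, 10 mM CaCl₂, 0.05% Brij-35. Enzyme pretreated with inhibitor for 15 min at 25 °C, then substrate added. Fluorescence (ex 325, em 405 nm) read at 60 min. IC50 taken from three points in the linear range; mean of ≥2 determinations.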

Data set [10] has as its target Collagenase 3 (Homo sapiens, UniProt P45452). The data set is described as follows: Inhibition of human recombinant MMP13 after 60 mins by fluorescence plate reader. Summed up:
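rh-MMP-13 at 40 ng/mL with 5 μM 7-MCA-Pro-CHA-Gly-NVal-His-Ala-DPA, in Tris-HCl pH 7.5/NaCl/CaCl₂/0.05% Brij-35. Pretreatment with inhibitor for 15 min at 25 °C, then substrate started the reaction. Fluorescence (ex 325/em 405 nm) read at 60 min. IC50 from three central linear points, averaged over ≥2 determinations.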

Data set [11] concerns the target T2, Interstitial collagenase (Homo sapiens, UniProt P03956).
T2 sequence (P03956 whole entry): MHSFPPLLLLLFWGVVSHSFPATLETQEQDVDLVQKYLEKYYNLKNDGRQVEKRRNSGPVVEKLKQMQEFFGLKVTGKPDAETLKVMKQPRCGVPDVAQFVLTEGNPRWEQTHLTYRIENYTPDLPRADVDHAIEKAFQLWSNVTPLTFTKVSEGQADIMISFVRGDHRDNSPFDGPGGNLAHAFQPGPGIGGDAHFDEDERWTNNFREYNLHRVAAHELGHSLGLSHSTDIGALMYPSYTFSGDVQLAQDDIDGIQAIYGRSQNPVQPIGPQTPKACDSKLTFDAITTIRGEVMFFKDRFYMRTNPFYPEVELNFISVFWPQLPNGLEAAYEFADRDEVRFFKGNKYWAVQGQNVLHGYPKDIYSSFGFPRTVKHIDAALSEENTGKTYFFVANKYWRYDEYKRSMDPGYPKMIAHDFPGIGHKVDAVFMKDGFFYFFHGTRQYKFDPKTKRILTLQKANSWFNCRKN
Briefly: Inhibition of human recombinant MMP1 after 60 mins by fluorescence plate reader. The method, boiled down:
as §2

Chain of Cytochrome P450 2C9 (P11712 whole entry): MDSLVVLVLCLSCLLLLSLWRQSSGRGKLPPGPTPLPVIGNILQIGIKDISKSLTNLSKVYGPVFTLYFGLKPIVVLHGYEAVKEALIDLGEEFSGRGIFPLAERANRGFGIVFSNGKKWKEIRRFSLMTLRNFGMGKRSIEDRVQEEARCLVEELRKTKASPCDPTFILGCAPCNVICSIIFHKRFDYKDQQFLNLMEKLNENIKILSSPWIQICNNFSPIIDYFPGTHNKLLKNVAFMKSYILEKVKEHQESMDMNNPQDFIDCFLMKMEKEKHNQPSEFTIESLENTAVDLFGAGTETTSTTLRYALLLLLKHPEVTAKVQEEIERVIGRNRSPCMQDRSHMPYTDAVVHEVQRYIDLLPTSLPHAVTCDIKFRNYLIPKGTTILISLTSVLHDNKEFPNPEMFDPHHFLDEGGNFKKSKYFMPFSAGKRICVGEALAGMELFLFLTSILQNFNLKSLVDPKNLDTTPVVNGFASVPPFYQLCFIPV
Chain of Cytochrome P450 3A4 (P08684 whole entry): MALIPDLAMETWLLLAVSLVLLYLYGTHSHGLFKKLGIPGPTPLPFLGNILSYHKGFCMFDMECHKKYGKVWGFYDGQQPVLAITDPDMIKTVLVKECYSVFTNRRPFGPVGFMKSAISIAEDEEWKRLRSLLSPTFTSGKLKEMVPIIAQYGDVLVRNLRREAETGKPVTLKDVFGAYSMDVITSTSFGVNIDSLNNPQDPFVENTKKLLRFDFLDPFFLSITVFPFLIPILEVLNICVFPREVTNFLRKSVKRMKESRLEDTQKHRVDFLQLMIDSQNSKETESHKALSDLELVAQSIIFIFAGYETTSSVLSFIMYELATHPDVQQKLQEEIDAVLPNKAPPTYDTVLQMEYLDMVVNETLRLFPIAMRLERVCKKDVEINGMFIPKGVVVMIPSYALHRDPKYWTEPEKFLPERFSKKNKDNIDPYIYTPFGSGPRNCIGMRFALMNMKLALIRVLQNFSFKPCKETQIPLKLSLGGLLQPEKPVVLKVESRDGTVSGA
Chain of Stromelysin-1 (P08254 whole entry): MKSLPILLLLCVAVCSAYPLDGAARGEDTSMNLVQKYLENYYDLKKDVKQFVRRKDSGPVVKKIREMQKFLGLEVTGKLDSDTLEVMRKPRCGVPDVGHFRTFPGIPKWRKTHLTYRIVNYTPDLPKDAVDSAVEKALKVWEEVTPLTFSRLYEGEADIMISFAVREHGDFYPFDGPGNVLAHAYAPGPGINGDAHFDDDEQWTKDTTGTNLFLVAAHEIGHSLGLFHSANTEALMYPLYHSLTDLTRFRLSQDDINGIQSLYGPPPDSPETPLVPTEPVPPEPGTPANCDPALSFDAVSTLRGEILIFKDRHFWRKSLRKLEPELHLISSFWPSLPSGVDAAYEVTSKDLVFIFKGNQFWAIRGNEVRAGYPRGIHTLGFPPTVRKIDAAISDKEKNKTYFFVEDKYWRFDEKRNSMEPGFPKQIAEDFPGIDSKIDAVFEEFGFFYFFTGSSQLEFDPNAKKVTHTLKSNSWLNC

`C[C@@H]1[C@](C)(c2ccccc2)[C@]1(NS(=O)(=O)N1CCc2c(nc3cc(F)ccn23)C1)C(=O)O` showed an AUC in [1] of 421 µM·h. The “inhibition (INH)” value in data set [2], in data set [5] and in [7] was “Not Active” each time. Also, the Vd in data set [3] was determined as 0.25 L/kg. Besides, the IC50 in data set [4] was 9.6 µM; in [9], above 10 µM; in [10], above 10 µM; in data set [11], above 10 µM. In data set [6], this compound gave a clearance of 1 mL/min/kg. Moreover, in data set [8], the peak level (Cmax) was 54.1 µM.
